IDE inh: inhibitors of human insulin-degrading enzyme in cells. HEK cells, FAbetaB cleavage, fluorescence polarization. inhibition, % at 5.59 µM. actives 0.41% (n = 320,000). AID 434962;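 active means percent inhibition above the average of all tested compounds plus 3 SD, set per screening campaign, cut at about 16% in these data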;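 further: IDE supplied by intact live HEK cells; FP after avidin binding of uncleaved biotin substrate so inhibition keeps polarization high; 0% = DMSO wells and 100% = 60 µM reference IDE inhibitor Ii1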
Target sequence (P14735 whole entry, looked up): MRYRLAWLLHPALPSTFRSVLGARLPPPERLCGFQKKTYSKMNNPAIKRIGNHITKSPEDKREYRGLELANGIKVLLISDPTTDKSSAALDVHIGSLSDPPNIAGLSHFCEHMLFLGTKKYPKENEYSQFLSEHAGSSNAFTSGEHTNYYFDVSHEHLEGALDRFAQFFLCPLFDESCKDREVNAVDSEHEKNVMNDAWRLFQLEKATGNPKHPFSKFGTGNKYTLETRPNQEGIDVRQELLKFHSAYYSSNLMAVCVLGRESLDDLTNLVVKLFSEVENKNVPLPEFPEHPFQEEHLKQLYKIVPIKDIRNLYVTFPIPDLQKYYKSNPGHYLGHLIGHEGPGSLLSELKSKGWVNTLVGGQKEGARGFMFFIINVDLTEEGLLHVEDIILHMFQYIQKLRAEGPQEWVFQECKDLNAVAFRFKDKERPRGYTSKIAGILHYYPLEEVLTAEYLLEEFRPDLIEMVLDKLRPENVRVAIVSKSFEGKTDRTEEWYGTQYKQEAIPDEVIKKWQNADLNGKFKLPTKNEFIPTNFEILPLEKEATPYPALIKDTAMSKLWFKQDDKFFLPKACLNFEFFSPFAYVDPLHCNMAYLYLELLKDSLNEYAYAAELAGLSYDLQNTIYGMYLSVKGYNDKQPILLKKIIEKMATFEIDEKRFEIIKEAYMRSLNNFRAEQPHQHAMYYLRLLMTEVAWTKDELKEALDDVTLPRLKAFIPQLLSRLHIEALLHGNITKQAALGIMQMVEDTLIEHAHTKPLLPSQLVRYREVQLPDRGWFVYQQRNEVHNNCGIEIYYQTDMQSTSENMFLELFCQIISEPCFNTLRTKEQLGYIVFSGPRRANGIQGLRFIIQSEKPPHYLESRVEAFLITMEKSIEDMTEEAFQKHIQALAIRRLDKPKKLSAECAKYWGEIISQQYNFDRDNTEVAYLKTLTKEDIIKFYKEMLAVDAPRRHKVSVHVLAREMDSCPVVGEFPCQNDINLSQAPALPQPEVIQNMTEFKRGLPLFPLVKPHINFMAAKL
IDE cell activ: IDE (human) activation, cell-based. P14735. activation, % at 5.96 µM. actives 0.073% (n = 340,000). HEK cells, FAbeta-B cleavage, fluorescence polarization; 0% vehicle, 100% cell-free pure enzyme wells;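 active means activation above the mean of all tested compounds plus 3 SD, set per screening campaign, cut at about 17% in these data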
procasp3 activ: activators of human procaspase-3. AID 463141. recombinant procaspase-3 D3A, Ac-DEVD-pNA absorbance 405 nm. P42574. actives 0.11% (n = 330,000). activation, % at 8.5 µM;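 active means activation above the mean of all tested compounds plus 3 SD, cut at about 21% in these data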;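 further: 0% = DMSO alone and 100% = DMSO wells spiked with extra 5 µM PC-3 D3A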
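Assay system – Procaspase-3 D3A mutant, all three cleavage aspartates alanine · Controls – DMSO-only low control, 5 µM PC-3 D3A high control · Schedule – 1 h compound preincubation, 2 h substrate hydrolysis at 25 °C · Signal – 405 nm absorbance of p-nitroaniline, reads at 0 and 120 min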
TPT1 inh: blocks Candida albicans tRNA 2'-phosphotransferase | recombinant caTPT1, FP RNA substrate dephosphorylation | inhibition, % at 5 µM | actives 0.81% (n = 300,000) | AID 1962;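 active means inhibition above the mean of all tested compounds plus 3 SD, set per screening campaign, cut at about 24% in these data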;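 further: plate controls were DMSO alone for no effect and ferristatin control at 100 nM for full effect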
proCasp7 act: counter-screen: procaspase-7 (human) activation. P55210. recombinant procaspase-7, Ac-DEVD-pNA absorbance 405 nm; D23A/D198A/D206A triple mutant, cannot self-cleave; scale: DMSO 0, 5 µM enzyme 100. activation, % at 8.5 µM. actives 0.093% (n = 330,000). AID 463210;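 active means percent activation above the screen-wide mean plus 3 SD, cut at about 25% in these data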
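signal = Epi-absorbance of released pNA at 405 nm, two timepoints | assay system = Uncleavable procaspase-7 mutant enzyme | reagent = Ac-DEVD-pNA substrate, 400 µM as added | times = 1 h enzyme–compound preincubation and 2 h substrate reaction, both 25 °C | benchmarks = low DMSO alone, high DMSO plus 5 µM PC-7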
Active calls of the source: *; · = no result shown. Hits are enriched below; roughly 1.2% of the tested compounds scored in any of these assays.

SMILES	IDE inh	IDE cell activ	procasp3 activ	TPT1 inh	proCasp7 act
Oc1ccc2c(c1)OCC1(O)Cc3cc(O)c(O)cc3C21 (stereo not drawn)	·	33.8*	·	·	·
COc1cc(CC(=O)OCC(=O)NCc2ccco2)cc(OC)c1OC	4.0	1.7	4.8	·	-5.1
O=C1OC(c2ccc(F)cc2)=C/C1=C\c1ccc(O)cc1	4.2	4.0	-4.6	0.4	1.4
COc1ccc(C2C=C(c3ccc(Br)cc3)Nc3nc(N4C(=O)CCC4=O)nn32)cc1 (stereo not drawn)	29.4*	-18.9	-2.0	-37.1	6.3
COc1cccc2c1C(=O)c1c(O)c3c(c(O)c1C2=O)C[C@@](O)(C(C)=O)C[C@@H]3O[C@H]1C[C@H](N)[C@H](O)[C@H](C)O1	·	18.6*	·	·	·
COc1cc(C2Nc3cccc4cccc(c34)N2)ccc1O	-0.8	19.0*	-3.5	0.3	9.1
CCCNC(=O)C(Cc1ccc(F)cc1)NC(=O)c1ccccc1 (stereo not drawn)	12.1	-1.6	2.6	·	-4.1
Cc1ccc(SCC(=O)OCc2csc(CC(=O)Nc3ccccc3C)n2)cc1C	3.4	3.8	-2.7	·	2.4
C=CCn1c(O)c(C=Nc2ccccc2)sc1=S	-4.5	-7.0	-6.1	7.0	-15.8
O=C1OC2(CCCCC2)OC(=O)C1=CNc1ccc2c(c1)OCO2	4.9	0.1	-16.6	-3.8	-20.8
CCCCOc1ncnc2c1[nH]c1ccc(C)cc12	37.6*	·	1.9	-5.9	-2.8
CCN(CC)c1ccc(/C=C/c2nc3ccccc3s2)cc1	11.6	·	-44.2	177.9*	-51.4
Oc1cc(OCc2ccccc2)ccc1-c1[nH]ncc1-c1ccccc1	1.2	22.6*	-0.3	1.0	5.0
COC(=O)N/N=C/c1cc(N=Nc2ccccc2)ccc1O	3.8	4.5	-10.5	-2.1	-11.8
Cc1nn(C)c2ncc(C(N)=O)c(Oc3ccc(Cl)cc3)c12	6.7	·	-15.4	-2.9	-6.0
CC(Oc1cc2oc(=O)c3c(c2cc1Cl)CCC3)C(=O)NCCCn1ccnc1 (stereo not drawn)	5.6	0.3	-4.2	-0.1	1.5
COc1ccc(-c2nc3ccccc3nc2-c2ccc(OC)c(OC)c2)cc1OC	-7.2	6.2	-3.9	0.1	-5.0
Cc1cc(C(=O)N/N=C/c2cc(N=Nc3ccccc3)ccc2O)n[nH]1	8.1	-7.9	18.2	0.7	26.4*
CN1/C(=C\C=Nc2ccc3ccccc3c2)C(C)(C)c2ccccc21	2.5	-3.2	-10.9	49.1*	-30.7
Cc1nnc(NC(=O)C2CCCO2)s1 (stereo not drawn)	-3.6	-3.0	-6.0	-2.8	2.4
COc1ccc(/C=C2/N=C3CCCCCN3C2=O)cc1	2.1	7.7	-6.4	0.9	-10.6
N#CC(C#N)=C1C=C2C=C(N3CCCCCC3)CCC2CC1 (stereo not drawn)	·	46.9*	·	·	·
COC(=O)c1ccccc1-c1c2ccc(=N)cc-2oc2cc(N)ccc12	-3.0	39.2*	-6.3	·	-0.7
CN(C)CCCN(C(=O)CCSc1ccccc1)c1nc2cc3c(cc2s1)OCO3	2.8	42.9*	-4.7	-3.0	-7.0
CCOc1ccc(C2C(C(=O)C3CC3)N3C=C(C#N)C=CC3C2(C#N)C#N)cc1 (stereo not drawn)	6.5	·	-7.1	49.8*	1.8
SMILES	IDE inh	IDE cell activ	procasp3 activ	TPT1 inh	proCasp7 act
COc1ccc2noc3c2c1C(=O)c1ccccc1-3	-21.0	38.3*	-0.2	-32.2	-1.8
COc1ccc(C2C=C(c3ccc(Cl)cc3)Nc3nc(NC(C)=O)nn32)cc1 (stereo not drawn)	20.3*	·	7.7	-49.8	2.1
CCN(CC)S(=O)(=O)c1ccc(NC(=O)c2ccc(N3CCCC3=O)cc2)cc1	4.6	0.8	1.3	·	0.7
COc1ccccc1-c1c(C(F)(F)F)oc2cc(OC(=O)c3ccc([N+](=O)[O-])cc3)ccc2c1=O	17.1*	-12.9	1.3	-1.0	2.3
Cc1cc(C)c(C#N)c(SCc2ccccc2)n1	7.2	4.9	-3.1	-1.9	9.9
COc1ccc2[nH]c(=O)c(CN(Cc3cccs3)C(=S)Nc3cccc(C)c3)cc2c1	-3.8	5.9	12.2	-0.6	7.4
N#CC(C#N)=C1C=C2C=C(N3CCOCC3)CCC2CC1 (stereo not drawn)	·	58.4*	·	·	·
COCCn1c(SCC(=O)NC(C)c2ccc(F)cc2)nc2ccccc21 (stereo not drawn)	4.3	6.1	-1.3	0.9	-3.4
C#CCOCCOCCOCCNc1nc(N2CCN(C(=O)CCCCCCCCCCNC(=O)Cn3cc(CCCCCN)nn3)CC2)nc(N2CCN(C(=O)CCCCCCCCCCNC(=O)[C@H]([C@@H](C)CC)n3cc(CCCCCN)nn3)CC2)n1	-1.6	24.6*	-1.2	-0.3	-2.4
O=c1c2[nH]c3ccc(F)cc3c2ncn1CC1CCCO1 (stereo not drawn)	7.0	-0.2	2.0	-2.1	7.7
CC(OC(=O)CC1CC2CCC1C2)C(=O)Nc1cccc(S(=O)(=O)N2CCOCC2)c1 (stereo not drawn)	6.8	17.7*	-3.3	-0.5	2.4
COC(=O)C(C(=O)OC)c1ncccc1[N+](=O)[O-]	-3.2	17.8*	2.2	-4.6	9.6
COc1ccc(C2CC(c3ccccc3)=NN2C(=O)COC(=O)c2nc3nccc(C)n3n2)cc1 (stereo not drawn)	-1.7	6.0	1.9	-0.3	8.7
O=C1CCC(=O)N1c1nc2n(n1)C(c1ccccc1)C=C(c1ccc(Br)cc1)N2 (stereo not drawn)	6.1	-8.6	-3.9	-10.5	-9.4
Nc1cc(N)nc(SCCOc2ccccc2)n1	-1.1	23.3*	-0.9	-1.0	0.4
CCCN1CCc2c(sc(NC(=O)c3ccc(S(=O)(=O)N4CCN(C(=O)OCC)CC4)cc3)c2C(N)=O)C1	11.4	-8.5	-6.5	156.5*	-12.2
COCCn1c(SCC(=O)N2CCCCCC2)nnc1-c1ccco1	1.3	-4.6	-5.2	2.3	7.7
CN(C)CCCN(C(=O)CCc1ccccc1)c1nc2ccc(Br)cc2s1	-2.3	28.6*	-9.0	-2.7	4.3
CC(C(=O)OCC(=O)N1CCN(c2ccccc2)CC1)N1C(=O)c2ccccc2C1=O (stereo not drawn)	1.9	-0.6	4.9	·	3.3

Screens as filed in PubChem.
